8 compounds from ChEMBL document CHEMBL4428078, “Discovery of S3-Truncated, C-6 Heteroaryl Substituted Aminothiazine β-Site APP Cleaving Enzyme-1 (BACE1) Inhibitors” (J Med Chem, 2016) can be followed below.

Data set [1] can be described thus: Metabolic stability in rat liver microsomes assessed as compound remaining at 0.5 uM measured after 10 mins. It is filed as ADME, Microsome. The note with it: read-out: Stability. An outline of the steps: (§1)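 Test compound at 0.5 µM incubated 10 min with mouse, rat or human liver microsomes. Read-out is percent of parent compound remaining.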
In another data set the target is Beta-secretase 1 (Homo sapiens, UniProt P56817). Kind of data set: Inhibition of BACE1 in human H4 cells expressing swedish mutant APP751 assessed as reduction in amyloid beta level measured after 19 hrs. In kind it is cell-based.
Sequence of Beta-secretase 1 (P56817 whole entry): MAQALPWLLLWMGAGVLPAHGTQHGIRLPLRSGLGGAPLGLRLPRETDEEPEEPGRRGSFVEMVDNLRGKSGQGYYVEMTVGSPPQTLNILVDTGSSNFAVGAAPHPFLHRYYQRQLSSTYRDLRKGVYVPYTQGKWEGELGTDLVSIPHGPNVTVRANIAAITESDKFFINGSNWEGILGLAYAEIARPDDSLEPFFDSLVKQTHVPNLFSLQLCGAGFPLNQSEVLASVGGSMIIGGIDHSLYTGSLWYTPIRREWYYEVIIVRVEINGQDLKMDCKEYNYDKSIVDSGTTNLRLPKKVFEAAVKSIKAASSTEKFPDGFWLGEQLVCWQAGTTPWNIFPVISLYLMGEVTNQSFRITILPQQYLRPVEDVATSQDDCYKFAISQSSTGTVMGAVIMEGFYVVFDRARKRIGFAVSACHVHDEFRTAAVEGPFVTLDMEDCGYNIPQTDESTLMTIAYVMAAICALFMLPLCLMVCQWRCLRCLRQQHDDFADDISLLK
Data set [2] is described as follows: Metabolic stability in mouse liver microsomes assessed as compound remaining at 0.5 uM measured after 10 mins. In kind it is ADME, Microsome. The note with it: read-out: Stability. The essentials:
as §1

The nature of data set [3]: Metabolic stability in human liver microsomes assessed as compound remaining at 0.5 uM measured after 10 mins. The note with it: read-out: Stability. It is filed as ADME, Microsome. The essentials:
as §1

Data set [4] can be described thus: Plasma concentration in rat at 10 mg/kg, po measured after 5 hrs. In kind it is ADME, organism-based. An outline of the steps: (§2)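 Female rats dosed orally in PEG-400:EtOH:Tween 80 (84:15:1) at 1, 3 or 10 mg/kg. Plasma and brain were collected 5 h post-dose, N=5 rats/dose. Total drug concentrations were determined and the brain/plasma ratio calculated. Values are means with SD.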

A short description of data set [5]: Ratio of drug level in brain to plasma of mouse at 30 mg/kg, po measured at 3 hrs post dose. In kind it is ADME, organism-based. The note with it: read-out: BPR. The essentials: (§3)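 Young mice given a single oral dose of 30 mg/kg. Total brain and plasma drug levels were measured 3 h post-dose and the brain/plasma ratio derived.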
The nature of data set [6]: Drug uptake in mouse brain at 30 mg/kg, po measured after 3 hrs. In kind it is ADME, organism-based. The note with it: read-out: Drug uptake. The essentials:
as §3

A short description of data set [7]: Plasma concentration in mouse at 30 mg/kg, po measured after 3 hrs. It is filed as ADME, organism-based. An outline of the steps: as §3
Data set [8] in a line: Fraction unbound in human plasma. It is filed as ADME, cell-free. An outline of the steps: (§4)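 Unbound fraction of drug determined in human, rat and mouse plasma, reported as percent unbound.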
The nature of data set [9]: Fraction unbound in rat plasma. It is filed as ADME, cell-free. The essentials:
as §4

Data set [10] in a line: Fraction unbound in mouse plasma. In kind it is ADME, cell-free. An outline of the steps: as §4
Data set [11] can be described thus: Plasma concentration in rat at 1 mg/kg, po measured after 5 hrs. In kind it is ADME, organism-based. The essentials: as §2
Data set [12] can be described thus: Plasma concentration in rat at 3 mg/kg, po measured after 5 hrs. It is filed as ADME, organism-based. An outline of the steps: as §2
Data set [13] in a line: Drug uptake in rat brain at 1 mg/kg, po measured after 5 hrs. It is filed as ADME, organism-based. To be noted: read-out: Drug uptake. The essentials: as §2
The nature of data set [14]: Drug uptake in rat brain at 3 mg/kg, po measured after 5 hrs. It is filed as ADME, organism-based. The note with it: read-out: Drug uptake. The essentials:
as §2

A short description of data set [15]: Drug uptake in rat brain at 10 mg/kg, po measured after 5 hrs. In kind it is ADME, organism-based. The note with it: read-out: Drug uptake. An outline of the steps:
as §2

A short description of data set [16]: Ratio of drug level in brain to plasma of rat at 1 mg/kg, po measured at 5 hrs post dose. It is filed as ADME, organism-based. The note with it: read-out: BPR. An outline of the steps:
as §2

Data set [17] is described as follows: Ratio of drug level in brain to plasma of rat at 3 mg/kg, po measured at 5 hrs post dose. In kind it is ADME, organism-based. To be noted: read-out: BPR. The essentials: as §2
Data set [18] is described as follows: Ratio of drug level in brain to plasma of rat at 10 mg/kg, po measured at 5 hrs post dose. In kind it is ADME, organism-based. To be noted: read-out: BPR. An outline of the steps:
as §2

Data set [19] is described as follows: Clearance in rat plasma at 2 mg/kg, iv administered as bolus or 10 mg/kg, po. In kind it is ADME, organism-based. An outline of the steps: (§5)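 Rats given a 2 mg/kg IV bolus or 10 mg/kg orally for IV/PO pharmacokinetics. Clearance and volume of distribution come from the IV arm. Clearance is also expressed against rat hepatic blood flow.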
The nature of data set [20]: Clearance in rat plasma at 2 mg/kg, iv administered as bolus or 10 mg/kg, po relative to hepatic blood flow. The note with it: in vivo. It is filed as ADME, organism-based. An outline of the steps: as §5
Data set [21] is described as follows: Volume of distribution in rat plasma at 2 mg/kg, iv administered as bolus or 10 mg/kg, po. It is filed as ADME, organism-based. The essentials:
as §5

Data set [22] can be described thus: Cmax in rat at 10 mg/kg, po measured after 5 hrs. In kind it is ADME, organism-based. Details: dose 10 mg/kg, route oral. To be noted: in vivo. The essentials:
(§6)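 Rat IV/PO pharmacokinetics with a 2 mg/kg IV bolus and a 10 mg/kg oral dose. […] Oral bioavailability is calculated from the IV and PO AUC values.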

Data set [23] can be described thus: Oral bioavailability in rat at 10 mg/kg measured after 5 hrs. In kind it is ADME, organism-based. To be noted: in vivo. The essentials: as §6
In the next data set the target is T1, Cytochrome P450 1A2 (Homo sapiens, UniProt P05177).
T1 sequence (P05177 whole entry): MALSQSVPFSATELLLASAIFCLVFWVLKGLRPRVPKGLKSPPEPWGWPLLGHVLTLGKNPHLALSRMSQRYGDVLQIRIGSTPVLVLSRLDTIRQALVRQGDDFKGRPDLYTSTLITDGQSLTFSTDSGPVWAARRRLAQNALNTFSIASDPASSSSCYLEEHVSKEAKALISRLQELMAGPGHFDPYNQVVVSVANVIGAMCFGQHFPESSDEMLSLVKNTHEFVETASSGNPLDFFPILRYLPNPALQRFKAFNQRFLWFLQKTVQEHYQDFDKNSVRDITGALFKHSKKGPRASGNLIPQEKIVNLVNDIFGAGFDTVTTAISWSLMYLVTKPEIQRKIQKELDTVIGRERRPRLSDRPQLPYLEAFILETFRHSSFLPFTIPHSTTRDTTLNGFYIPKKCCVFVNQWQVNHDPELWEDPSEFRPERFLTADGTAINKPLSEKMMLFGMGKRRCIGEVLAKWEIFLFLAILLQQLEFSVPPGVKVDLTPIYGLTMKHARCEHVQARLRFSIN
Kind of data set: Inhibition of recombinant human CYP1A2 preincubated for 10 mins followed by addition of CEC as substrate measured after 45 mins. In kind it is ADME. The essentials: (§7)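 Inhibition of recombinant human CYP1A2, CYP2C9, CYP2C19, CYP2D6 and CYP3A4 enzymes, reported as IC50.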

A further data set concerns the target Cytochrome P450 2C9 (Homo sapiens, UniProt P11712). The experiment in a line: Inhibition of recombinant human CYP2C9 preincubated for 10 mins followed by addition of MFC as substrate measured after 45 mins. It is filed as ADME. The essentials: as §7
In the next data set the target is Cytochrome P450 2C19 (Homo sapiens, UniProt P33261). The experiment in a line: Inhibition of recombinant human CYP2C19 preincubated for 10 mins followed by addition of CEC as substrate measured after 45 mins. It is filed as ADME. An outline of the steps:
as §7

The next data set deals with Cytochrome P450 2D6 (Homo sapiens, UniProt P10635). Kind of data set: Inhibition of recombinant human CYP2D6 preincubated for 10 mins followed by addition of AMMC as substrate measured after 45 mins. In kind it is ADME. An outline of the steps: as §7
Sequence of Cytochrome P450 2D6 (P10635 whole entry): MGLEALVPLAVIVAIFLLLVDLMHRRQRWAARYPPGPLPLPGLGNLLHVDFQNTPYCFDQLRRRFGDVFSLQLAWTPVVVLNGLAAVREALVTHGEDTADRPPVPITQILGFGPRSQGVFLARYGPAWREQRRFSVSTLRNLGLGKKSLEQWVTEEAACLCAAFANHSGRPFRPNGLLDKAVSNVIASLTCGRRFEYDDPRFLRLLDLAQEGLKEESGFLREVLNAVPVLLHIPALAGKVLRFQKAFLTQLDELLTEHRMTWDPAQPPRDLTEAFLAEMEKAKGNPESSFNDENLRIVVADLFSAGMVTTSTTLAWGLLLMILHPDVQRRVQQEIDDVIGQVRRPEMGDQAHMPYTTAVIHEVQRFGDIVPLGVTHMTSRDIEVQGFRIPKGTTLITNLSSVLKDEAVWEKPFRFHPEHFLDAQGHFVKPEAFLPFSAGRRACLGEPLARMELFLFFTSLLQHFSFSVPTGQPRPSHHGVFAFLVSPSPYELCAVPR
For a further data set, the target named is Cytochrome P450 3A4 (Homo sapiens, UniProt P08684). Kind of data set: Inhibition of recombinant human CYP3A4 preincubated for 10 mins followed by addition of BFC as substrate measured after 45 mins. In kind it is ADME. The essentials:
as §7

The nature of data set [24]: Fraction unbound in rat plasma at 1 to 10 mg/kg, po. It is filed as ADME, organism-based. The note with it: in vivo.
Data set [25] is described as follows: Ratio of fraction unbound in rat plasma to IC50 for BACE1 in human H4 cells expressing swedish mutant APP751. It is filed as ADME, cell-based.
Data set [26] deals with Rattus norvegicus. The experiment in a line: In vivo inhibition of BACE1 in po dosed rat assessed as reduction in brain amyloid beta42 level measured after 5 hrs by ELISA. Background: In an ELISA, binding on a coated surface is turned into a signal by an enzyme label.
The test system of data set [27] is Rattus norvegicus. Kind of data set: In vivo inhibition of BACE1 in po dosed rat assessed as reduction in brain amyloid beta40 level measured after 5 hrs by ELISA relative to control.
For data set [28], the system named is Rattus norvegicus. Kind of data set: In vivo inhibition of BACE1 in po dosed rat assessed as reduction in brain amyloid beta42 level measured after 5 hrs by ELISA relative to control.
In data set [29] the test system is Rattus norvegicus. The experiment in a line: In vivo inhibition of BACE1 in po dosed rat assessed as reduction in total amyloid beta level in brain measured after 5 hrs by ELISA relative to control.
The subject of a further data set is Mus musculus. The experiment in a line: In vivo inhibition of BACE1 in mouse assessed as reduction in brain amyloid beta level at 30 mg/kg, po measured after 3 hrs by ELISA relative to control. In kind it is functional. The essentials:
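Young mice dosed orally at 30 mg/kg. Brain Aβ was measured 3 h post-dose and expressed as percent reduction.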

Sequence of Cytochrome P450 2C9 (P11712 whole entry): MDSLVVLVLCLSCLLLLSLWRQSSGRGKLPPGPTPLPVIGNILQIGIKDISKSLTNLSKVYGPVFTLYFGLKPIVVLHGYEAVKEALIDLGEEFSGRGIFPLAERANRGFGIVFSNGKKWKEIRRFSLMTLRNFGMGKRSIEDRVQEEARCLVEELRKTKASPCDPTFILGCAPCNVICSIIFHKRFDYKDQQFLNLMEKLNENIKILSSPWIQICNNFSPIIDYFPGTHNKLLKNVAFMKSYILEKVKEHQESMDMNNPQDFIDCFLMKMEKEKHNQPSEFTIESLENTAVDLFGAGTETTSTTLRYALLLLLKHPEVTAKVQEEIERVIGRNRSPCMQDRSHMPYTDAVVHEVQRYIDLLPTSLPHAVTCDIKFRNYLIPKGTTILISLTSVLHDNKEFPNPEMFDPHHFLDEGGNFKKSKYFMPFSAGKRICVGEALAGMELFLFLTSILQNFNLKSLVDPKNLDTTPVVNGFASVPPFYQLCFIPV
Sequence of Cytochrome P450 2C19 (P33261 whole entry): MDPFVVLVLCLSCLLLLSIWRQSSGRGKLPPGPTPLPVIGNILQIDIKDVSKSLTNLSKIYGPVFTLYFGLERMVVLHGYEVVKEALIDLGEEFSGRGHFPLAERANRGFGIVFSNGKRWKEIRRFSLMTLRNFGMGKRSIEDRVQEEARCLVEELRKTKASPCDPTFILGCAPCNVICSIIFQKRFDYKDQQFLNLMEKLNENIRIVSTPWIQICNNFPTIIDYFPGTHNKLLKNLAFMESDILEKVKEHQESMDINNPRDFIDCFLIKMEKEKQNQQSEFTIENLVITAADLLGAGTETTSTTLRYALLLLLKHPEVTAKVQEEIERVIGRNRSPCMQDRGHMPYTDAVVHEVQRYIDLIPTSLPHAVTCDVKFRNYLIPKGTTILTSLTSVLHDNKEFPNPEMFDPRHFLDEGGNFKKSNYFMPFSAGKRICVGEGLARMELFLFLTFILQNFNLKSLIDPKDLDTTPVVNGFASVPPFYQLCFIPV
Sequence of Cytochrome P450 3A4 (P08684 whole entry): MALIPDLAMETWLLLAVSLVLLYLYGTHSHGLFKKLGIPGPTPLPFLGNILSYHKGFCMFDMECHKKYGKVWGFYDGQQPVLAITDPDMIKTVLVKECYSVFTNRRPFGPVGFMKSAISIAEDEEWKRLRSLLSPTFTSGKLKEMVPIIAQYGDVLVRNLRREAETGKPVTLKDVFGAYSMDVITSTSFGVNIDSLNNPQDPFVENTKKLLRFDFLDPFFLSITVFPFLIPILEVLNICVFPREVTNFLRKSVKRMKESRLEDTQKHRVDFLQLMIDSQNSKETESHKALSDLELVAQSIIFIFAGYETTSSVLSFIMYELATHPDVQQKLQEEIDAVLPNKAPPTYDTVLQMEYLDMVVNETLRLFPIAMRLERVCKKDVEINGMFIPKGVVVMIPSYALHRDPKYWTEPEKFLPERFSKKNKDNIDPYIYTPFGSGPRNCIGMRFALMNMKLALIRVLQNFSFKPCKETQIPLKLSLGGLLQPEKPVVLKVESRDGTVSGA

Take `Cc1onc(-c2cccnc2)c1[C@@H]1C[C@@](C)(c2ccc(F)cc2F)N=C(N)S1`: the values for the remaining at 10 min, 0.5 µM in data set [1], in data set [2] and in data set [3] were 5%, 6% and 17%, respectively. For the same compound, at Beta-secretase 1, the IC50 (usually the point on the concentration scale where inhibition reaches its midpoint) is 180 nM.
On the same counts, the results for `Cc1noc(C)c1[C@@H]1C[C@@](C)(c2ccc(F)cc2)N=C(N)S1` are 78%, 90%, 73% and 600 nM.
Consider `C[C@@]1(c2ccc(F)cc2F)C[C@@H](c2cncnc2)SC(N)=N1`, for which the concentration at 5 h amounted to 6.6 µM in data set [4]; 820 nM in data set [11]; 1800 nM in [12]; 2300 nM in data set [13]; 2800 nM in data set [14]; 12 µM in data set [15]. Moreover, the Kp at 3 h in data set [5] was determined as 1.8. The remaining at 10 min, 0.5 µM came to 95% in [1], 68% in [2] and 90% in [3]. In addition, the IC50 at Beta-secretase 1 was 310 nM; at Cytochrome P450 1A2 it was more than 20 µM; at Cytochrome P450 2C9, more than 20 µM; on Cytochrome P450 2C19 it was 9 µM; at Cytochrome P450 2D6, more than 20 µM; on Cytochrome P450 3A4, more than 20 µM. Also, the concentration at 3 h in data set [6] and in [7] was 6.7 µM each time. For the same compound, the fraction unbound (commonly the share of the substance not bound to proteins or other matrix) in data set [8] came to 0.37; in data set [9] it was 0.48; in [10], 0.42. Also, the Kp at 5 h amounted to 2.8 in data set [16], 1.8 in data set [17] and 1.8 in [18]. The clearance in data set [19] was 12 mL/min/kg. The CL in data set [20] is 20%. The compound further showed a Vd in data set [21] of 8.2 L/kg. Further, the Cmax (in general, the highest concentration seen after dosing) in data set [22] turned out to be 3.7 µM. For the same compound, in [23], the bioavailability (commonly the share of a dose that reaches the circulation, judged against a reference dose that is usually intravenous) is more than 100%. Also, in data set [24], the “Cp(f)” value worked out at 1.8 µM. Besides, in data set [25], the Ratio came to 6. Also, in the data set with Rattus norvegicus [26], the EC50 (as a rule, the concentration giving half of the maximal effect) came to 3.8 µM. Moreover, the inhibition entry in the data set with Rattus norvegicus [27], in the data set on Rattus norvegicus [28] and in the data set with Rattus norvegicus [29] was “Dose-dependent effect” in each case.
`Cn1nccc1[C@@H]1C[C@@](C)(c2ccc(F)cc2F)N=C(N)S1`: the Kp at 3 h in [5] is 1.3. The figures for the remaining at 10 min, 0.5 µM in [1], in data set [2] and in data set [3] were 78%, 72% and 70%, respectively. For the same compound, the IC50 at Beta-secretase 1 is 350 nM. Besides, the concentration at 3 h in [6] and in data set [7] was 4.3 µM in each case. Besides, the inhibition in vivo (as a rule, the share of the control response that was lost under treatment) at 30 mg/kg with Mus musculus amounted to 62%.
As for `Cc1noc(C)c1[C@@H]1C[C@@](C)(c2ccccc2)N=C(N)S1`, the results for the remaining at 10 min, 0.5 µM in data set [1], in [2] and in data set [3] were 81%, 78% and 86%, respectively. Moreover, the IC50 at Beta-secretase 1 was 480 nM.
On the same counts, the results for `Cc1nocc1[C@@H]1C[C@@](C)(c2ccc(F)cc2F)N=C(N)S1` are 77%, 80%, 65% and 300 nM.
As for `Cc1noc(C)c1[C@@H]1C[C@@](C)(c2sccc2Cl)N=C(N)S1`, the remaining at 10 min, 0.5 µM amounted to 12% in [1], 21% in data set [2] and 11% in [3]. Besides, the IC50 on Beta-secretase 1 turned out to be 300 nM.
On the same counts, the results for `CCc1noc(CC)c1[C@@H]1C[C@@](C)(c2ccc(F)cc2F)N=C(N)S1` are 67%, 59%, 35% and 420 nM.
